Reference: ChEMBL document CHEMBL1149905, “A mutual prodrug ester of GABA and perphenazine exhibits antischizophrenic efficacy with diminished extrapyramidal effects” (J Med Chem, 2008)
Activity calls are given as the source filed them.

How the values were obtained:
Rattus norvegicus [1] = assay: Increase in prolactin level in Wistar rat plasma at 7.5 mg/kg, ip after 1 hr relative to control; assay type: functional, organism-based; set-up: dose 7.5 mg/kg
Summary of the method: (§1)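 Male Wistar rats (150–230 g), four per group, dosed ip in 1% lactic acid vehicle. Blood taken from the orbital vein under light ether anesthesia before dosing and 1 and 2 h after. EDTA plasma was separated at 1600g for 20 min and frozen at -78 °C. Prolactin was measured by double-antibody rat prolactin RIA, compared with vehicle and time 0 (t test).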

Rattus norvegicus [2] = assay: Increase in prolactin level in Wistar rat plasma at 7.5 mg/kg, ip after 2 hrs relative to control; assay type: functional, organism-based; set-up: dose 7.5 mg/kg; summary of the method: as §1
Rattus norvegicus [3] = assay: Toxicity assessed as induction of cataleptic extrapyramidal symptoms in Wistar rat at 7.5 mg/kg, ip after 7 hrs by wall descending test; assay type: organism-based; set-up: dose 7.5 mg/kg, route intraperitoneal; conditions: in vivo
Summary of the method: (§2)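 Rats (six/group) were injected ip with 5 mg/kg or 7.5 mg/kg of the parent drugs, or equimolar esters, in 1% lactic acid. Wall descending test: the time for a rat hanging on the cage wall to move its hind legs to the floor was recorded, with a 120 s maximum. Rats were tested every 30 min up to 420 min post-dose.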

Rattus norvegicus [4] = assay: Increase in prolactin level in Wistar rat plasma at 5 mg/kg, ip after 1 hr relative to control; assay type: functional, organism-based; set-up: dose 5 mg/kg
Summary of the method: (§3)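 Male Wistar rats (150–230 g; four/group) received drug ip in 1% lactic acid, with a vehicle control group. Orbital-vein blood was taken under light ether anesthesia before dosing and at 1 and 2 h, collected into EDTA on ice. Plasma was spun at 1600g for 20 min and frozen at -78 °C. Prolactin was measured by double-antibody rat prolactin RIA. Comparison was by t test against control and time 0.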

Rattus norvegicus [5] = assay: Increase in prolactin level in Wistar rat plasma at 5 mg/kg, ip after 2 hrs relative to control; assay type: functional, organism-based; set-up: dose 5 mg/kg; summary of the method: as §3
Rattus norvegicus [6] = assay: Toxicity assessed as induction of cataleptic extrapyramidal symptoms in Wistar rat at 5 mg/kg, ip after 2 hrs by wall descending test; assay type: organism-based; set-up: dose 5 mg/kg, route intraperitoneal; conditions: in vivo; summary of the method: as §2
Rattus norvegicus [7] = assay: Increase in prolactin level in Wistar rat plasma at 5 to 20 mg/kg, po after 90 to 180 mins relative to control; assay type: functional, organism-based
Summary of the method: (§4)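 Five groups of male Wistar rats (4/group) were gavaged with 1% lactic acid vehicle, 5, 10 or 20 mg/kg, or equimolar 7, 14 or 28 mg/kg of the ester salt. Orbital-vein plasma was sampled under light ether at 0, 90 and 180 min and prolactin assayed by double-antibody RIA. Comparison was by t test against control and time 0.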

Rattus norvegicus [8] = assay: Increase in prolactin level in Wistar rat plasma at 7 to 28 mg/kg, po after 90 to 180 mins relative to control; assay type: functional, organism-based; summary of the method: as §4
Rattus norvegicus [9] = assay: Decrease in sedation in Wistar rat at 5 to 20 mg/kg, po; assay type: functional, organism-based
Summary of the method: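 Male Wistar rats (150–230 g) were dosed by gavage. During catalepsy testing, sedation/alertness was recorded double-blind. The ip study used this scale: 0 active mobile; * calm and mobile; ** calm and immobile; *** ataxic and non-alert.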

Rattus norvegicus [10] = assay: Reduction of cataleptic behavior in Wistar rat at 5 to 20 mg/kg, po by bar test; assay type: functional, organism-based
Summary of the method: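 Rats were gavaged with 5, 10 or 20 mg/kg or equimolar doses, and catalepsy was scored 4 h post-dose; a time course was run at 5 and 10 mg/kg. Bar test: forelimbs rested on a 5.5 cm bar, and the time to descend to the surface was recorded. Rats were tested individually, hourly, with a 120 s cutoff.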

Rattus norvegicus [11] = assay: Reduction of D-amphetamine-induced hyperactivity in Wistar rat assessed as reduction of wall-climbing at 2.5 mg/kg, po; assay type: functional, organism-based; set-up: dose 2.5 mg/kg
Summary of the method: (§5)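 Male Wistar rats (six/group) were dosed po with 1% lactic acid vehicle (two groups), 2.5 mg/kg or equimolar test agent, or GABA at 1 mg/kg. After 90 min, all groups except one vehicle group received D-amphetamine (2.0 mg/kg ip). Rats were placed singly in barrels, and after 30 min head movements and wall-climbing attempts over 120 s were counted double-blind.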

Rattus norvegicus [12] = assay: Reduction of D-amphetamine-induced hyperactivity in Wistar rat assessed as reduction of head movements at 2.5 mg/kg, po; assay type: functional, organism-based; set-up: dose 2.5 mg/kg; summary of the method: as §5
Rattus norvegicus [13] = assay: Toxicity assessed as induction of cataleptic extrapyramidal symptoms in Wistar rat at 7.5 mg/kg, ip after 2 hrs by wall descending test; assay type: organism-based; set-up: dose 7.5 mg/kg, route intraperitoneal; conditions: in vivo
Summary of the method: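 Male Wistar rats (150–230 g), six per group, dosed ip in 1% lactic acid. Wall descending test: time for a rat hanging on the cage wall to move its hind legs and reach the floor, capped at 120 s. Rats were tested individually, every 30 min up to 420 min. Sedation was scored double-blind at the same time points.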

Rattus norvegicus [14] = assay: Inhibition of D-amphetamine-induced hyperactivity in Wistar rat at 2.5 mg/kg, po; assay type: functional, organism-based; set-up: dose 2.5 mg/kg; summary of the method: as §5
Rattus norvegicus [15] = assay: Toxicity assessed as induction of cataleptic extrapyramidal symptoms in orally dosed Wistar rat by bar test; conditions: in vivo, po

Compound | Activity (Rattus norvegicus [1]) | Activity (Rattus norvegicus [2]) | Activity (Rattus norvegicus [4]) | Activity (Rattus norvegicus [5]) | Activity (Rattus norvegicus [6]) | also measured
Cl.NCCCC(=O)OCCN1CCN(CCCN2c3ccccc3Sc3ccc(C(F)(F)F)cc32)CC1 | Active | Active |  |  |  | Activity (Rattus norvegicus [3]): Non-toxic
Cl.NCCCC(=O)OCCN1CCN(CCCN2c3ccccc3Sc3ccc(Cl)cc32)CC1 [BL-1020] |  |  | Active | Active | Non-toxic | Activity (Rattus norvegicus [7]): Active; Activity (Rattus norvegicus [8]): Active; Activity (Rattus norvegicus [9]): Active; Activity (Rattus norvegicus [10]): Active; Activity (Rattus norvegicus [11]): Active; Activity (Rattus norvegicus [12]): Active
OCCN1CCN(CCCN2c3ccccc3Sc3ccc(C(F)(F)F)cc32)CC1 [FLUPHENAZINE] | Active | Active |  |  |  | Activity (Rattus norvegicus [13]): Toxic
OCCN1CCN(CCCN2c3ccccc3Sc3ccc(Cl)cc32)CC1 [PERPHENAZINE] |  |  | Active | Active | Toxic | Activity (Rattus norvegicus [14]): Active; Activity (Rattus norvegicus [15]): Dose-dependent effect
